Four compounds from ChEMBL document CHEMBL3124889, “Synthesis, spectroscopic, and photophysical characterization and photosensitizing activity toward prokaryotic and eukaryotic cells of porphyrin-magainin and -buforin conjugates” (J Med Chem, 2014) can be followed below.

Active and inactive are the calls of the source. The calls are words filed in the database; no cut-off is given here. Where a SMILES comes first, the peptide text is derived from it. [ ]: non-standard residue; d: D form. The star is where a group is joined. Benzoyl(4-TriPhPorphyrinyl) = O=C(c1ccc(-c2c3nc(c(-c4ccccc4)c4ccc([nH]4)c(-c4ccccc4)c4nc(c(-c5ccccc5)c5ccc2[nH]5)C=C4)C=C3)cc1)*; X1 = C[n+]1ccc(-c2c3nc(c(-c4cc[n+](C)cc4)c4ccc([nH]4)c(-c4cc[n+](C)cc4)c4nc(c(-c5ccc(C(=O)*)cc5)c5ccc2[nH]5)C=C4)C=C3)cc1; His(π-Me) = Cn1cncc1C[C@H](N)C(=O)O

Series [1] in a line: Drug uptake in human HFFF2 cells in assessed as increase in red fluorescence at 5 uM incubated for 60 to 3 hrs mins by flow cytometry. As to conditions: hfff2, 5 µM. The class given is ADME, cell-based. Background: Flow cytometry measures light scatter and fluorescence of single cells or particles in a stream.
Series [2] can be described thus: Drug uptake in human HFFF2 cells assessed as increase in red fluorescence at 5 uM incubated for 60 to 3 hrs mins followed by irradiated with 13.5 J cm'-2 of blue light by flow cytometry. The class given is ADME, cell-based. As to conditions: hfff2, 5 µM.
Series [3] can be described thus: Drug uptake in human HFFF2 cells assessed as increase in red fluorescence at 5 uM incubated for 60 to 3 hrs mins followed by irradiated with 13.5 J cm'-2 of blue light by fluorescence microscopic analysis. The class given is ADME, cell-based. As to conditions: hfff2, 5 µM.
A short description of series [4]: Photoinactivation of human HFFF2 cells incubated for 60 mins followed by irradiated with 13.5 J cm'-2 of blue light. It counts as cell-based. As to conditions: HFFF2, light or radiation study, 1 h.
Series [5] in a line: Drug uptake in human HFFF2 cells assessed as increase in red fluorescence at 5 uM incubated for 60 to 3 hrs mins followed by irradiated with 13.5 J cm'-2 of blue light measured after drug washout by flow cytometry. It counts as ADME, cell-based. As to conditions: hfff2, 5 µM.
Series [6] deals with Staphylococcus aureus. The series is described as follows: Photoinactivation of methicillin-resistant Staphylococcus aureus ATCC BAA-44 at 0.5 to 1 uM incubated for 60 mins followed by irradiated with 13.5 J cm'-2 of blue light. It counts as functional, organism-based. The method in brief:
(§1)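 Stationary-phase overnight BHI cultures (37 °C) were washed and resuspended in PBS (pH 7.3) at ~2 × 10^7 cells/mL, then incubated with PS in the dark at rt for 60 min. Suspensions were left unwashed or washed three times with PBS. They were irradiated with blue light (390–460 nm, 15.2 mW cm−2) to 13.5 J cm−2. Serial 10-fold dilutions were plated in duplicate on BHI agar and cfu counted after overnight growth at 37 °C. Experiments were repeated at least three times.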

Series [7] deals with Escherichia coli. The series is described as follows: Photoinactivation of Escherichia coli ATCC 25922 assessed as log reduction of CFU at 5 uM incubated for 60 mins followed by irradiated with 13.5 J cm'-2 of blue light measured after drug washout. The class given is functional. The method in brief:
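Overnight BHI cultures (37 °C, stationary phase) washed and resuspended in PBS pH 7.3 at ~2 × 10^7 cells/mL. Incubated with increasing PS concentrations for 60 min in the dark at room temperature. Serial 10-fold dilutions plated in duplicate on BHI agar for CFU; at least three independent experiments.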

The test system of series [8] is Escherichia coli. The series is described as follows: Photoinactivation of Escherichia coli ATCC 25922 assessed as log reduction of CFU at 15 uM incubated for 60 mins followed by irradiated with 13.5 J cm'-2 of blue light measured after drug washout. The class given is functional. The method in brief: as §1
The nature of series [9]: Photoinactivation of human HFFF2 cells at 3 uM incubated for 60 mins followed by irradiated with 13.5 J cm'-2 of blue light. It counts as cell-based. As to conditions: hfff2, 1 h. An outline of the steps:
(§2)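 HFFF2 fibroblasts were grown in DMEM with 10% FBS at 37 °C and 5% CO2, seeded at 7 × 10^3 cells/well and grown 48 h. Cells were incubated 60 min in the dark with PS in medium with 3% FBS, washed twice with PBS containing Ca2+/Mg2+, and irradiated in PBS with 13.5 J cm−2 of blue light. After 24 h in 10% FBS medium, viability was read by MTS (1.5 h, A492) as % of untreated control.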

The subject of series [10] is Staphylococcus aureus. Nature of the series: Drug uptake in methicillin-resistant Staphylococcus aureus ATCC BAA-44 assessed as increase in red fluorescence at 1.5 uM incubated for 60 mins measured after drug washout by flow cytometry. To be noted: in vivo, 1 h. The class given is ADME, organism-based. An outline of the steps: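 Stationary-phase overnight BHI cultures (37 °C) were washed twice and resuspended in PBS (pH 7.3) at ~2 × 10^7 cells/mL. They were then analysed by flow cytometry for cell-associated red porphyrin fluorescence, either unwashed or after three PBS washes (10 000g, 5 min). Cells without PS set the background fluorescence.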

Series [11] concerns Escherichia coli. The series is described as follows: Drug uptake in Escherichia coli ATCC 25922 assessed as increase in red fluorescence at 5 uM incubated for 60 mins by flow cytometry. To be noted: in vivo, 1 h. It counts as ADME, organism-based. The method in brief:
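Stationary-phase cells grown overnight in BHI at 37 °C, washed twice, resuspended in PBS pH 7.3 at ~2 × 10^7 cells/mL. Exposed to PS in the dark at room temperature for 60 min, then analysed directly or after three PBS washes (centrifugation at 10 000g for 5 min). Read-out is cell-associated porphyrin red fluorescence by flow cytometry; background taken from cells without PS.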

Series [12] can be described thus: Drug uptake in human HFFF2 cells assessed as increase in red fluorescence at 5 uM incubated for 60 mins followed by irradiated with 13.5 J cm'-2 of blue light by flow cytometry. The class given is ADME, cell-based. To be noted: hfff2, 1 h.
The nature of series [13]: Photoinactivation of human HFFF2 cells at 5 uM incubated for 60 mins followed by irradiated with 13.5 J cm'-2 of blue light. To be noted: hfff2, 1 h. The class given is cell-based. An outline of the steps: as §2
Series [14] in a line: Solubility of the compound in water. It counts as physicochemical. To be noted: buffer.

As to `CC[C@H](C)[C@H](NC(=O)[C@H](Cc1ccc(O)cc1)NC(=O)[C@@H](NC(=O)[C@@H]1CCCN1C(=O)[C@H](CCCNC(=N)N)NC(=O)[C@H](CC(N)=O)NC(=O)[C@H](CC(N)=O)NC(=O)CNC(=O)c1ccc(-c2c3nc(c(-c4ccccc4)c4ccc([nH]4)c(-c4ccccc4)c4nc(c(-c5ccccc5)c5ccc2[nH]5)C=C4)C=C3)cc1)C(C)C)C(=O)N1CCC[C@H]1C(=O)N[C@@H](CCC(N)=O)C(=O)N1CCC[C@H]1C(=O)N[C@@H](CCCNC(=N)N)C(=O)N1CCC[C@H]1C(=O)N1CCC[C@H]1C(=O)N[C@@H](Cc1cnc[nH]1)C(=O)N1CCC[C@H]1C(=O)N[C@@H](CCCNC(=N)N)C(=O)N[C@@H](CC(C)C)C(=O)O` ({Benzoyl(4-TriPhPorphyrinyl)}-GNNRPVYIPQPRPPHPRL-OH), the Drug uptake result in [1], in series [2], in [3] and in series [5] was “Active” throughout. This compound also showed an IC50 in series [4] of 21 nM.

Regarding `CC[C@H](C)[C@H](NC(=O)[C@H](Cc1ccc(O)cc1)NC(=O)[C@@H](NC(=O)[C@@H]1CCCN1C(=O)[C@H](CCCNC(=N)N)NC(=O)[C@H](CC(N)=O)NC(=O)[C@H](CC(N)=O)NC(=O)CNC(=O)c1ccc(-c2c3nc(c(-c4cc[n+](C)cc4)c4ccc([nH]4)c(-c4cc[n+](C)cc4)c4nc(c(-c5cc[n+](C)cc5)c5ccc2[nH]5)C=C4)C=C3)cc1)C(C)C)C(=O)N1CCC[C@H]1C(=O)N[C@@H](CCC(N)=O)C(=O)N1CCC[C@H]1C(=O)N[C@@H](CCCNC(=N)N)C(=O)N1CCC[C@H]1C(=O)N1CCC[C@H]1C(=O)N[C@@H](Cc1cncn1C)C(=O)N1CCC[C@H]1C(=O)N[C@@H](CCCNC(=N)N)C(=O)N[C@@H](CC(C)C)C(=O)O` (X1-GNNRPVYIPQPRPP[His(π-Me)]PRL-OH), the Drug uptake entry was “Active” in series [1], “Active” in series [2], “Not Active” in series [3] and “Active” in series [5]. Moreover, half-maximal inhibition in [4] (IC50) was put at 9 nM.

As for `C[n+]1ccc(-c2c3nc(c(-c4cc[n+](C)cc4)c4ccc([nH]4)c(-c4ccc(C(=O)O)cc4)c4ccc([nH]4)c(-c4cc[n+](C)cc4)c4nc2C=C4)C=C3)cc1`, the Drug uptake entry in [1] is reported as “Active”; in series [2] it was “Active”; in series [3], “Not Active”; in [10], “Not Active”; in series [11], “Not Active”; in [12], “Active”. Also, the Drug uptake result in series [5] was “Active”. Also, the outcome in [6] and in series [7] was Active. Further, the CFU/ml in series [8] was 1 log reduction. Further, the Activity result in series [9] and in [13] was “Toxic” throughout. Further, half-maximal inhibition in series [4] (IC50) required 230 nM.

In the case of `O=C(O)c1ccc(-c2c3nc(c(-c4ccccc4)c4ccc([nH]4)c(-c4ccccc4)c4nc(c(-c5ccccc5)c5ccc2[nH]5)C=C4)C=C3)cc1`, the Drug uptake entry in series [1] is on record as “Active”; in series [2], “Active”; in [3], “Not Active”; in series [10] it was “Not Active”; in series [11], “Not Active”; in series [12] it was “Active”. In addition, the Drug uptake entry in [5] is recorded as “Active”. For the same compound, in [14], the solubility entry is on record as “Insoluble”. The Activity entry in series [9] and in series [13] was “Toxic” in each case. In series [4], the half-inhibitory concentration (IC50) turned out to be 1270 nM.

For orientation: IC50 means the concentration that gives 50% inhibition.
